Here are results for two compounds from ChEMBL document CHEMBL1255265, “Linezolid and tiamulin cross-resistance in Staphylococcus aureus mediated by point mutations in the peptidyl transferase center” (2008).

Assay [1] has as its system Escherichia coli. Kind of assay: Antimicrobial activity wild type Escherichia coli SQ110 by agar dilution method. The class given is functional. For orientation: In agar dilution, organisms are placed on agar that contains the substance at set levels.
Assay [2] relates to Escherichia coli. Briefly: Antimicrobial activity wild type Escherichia coli SQ110 by agar dilution method in presence of 16 ug/ml polymyxin B nonapeptide. Type of assay: functional. An outline of the steps:
(§1)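 MIC by agar dilution following BSAC guidelines in Mueller-Hinton medium. For E. coli, the medium was supplemented with 16 μg/ml polymyxin B nonapeptide to permeabilize the gram-negative envelope.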

Assay [3] relates to Escherichia coli. Kind of assay: Antimicrobial activity against Escherichia coli KM55-68 harboring G2576U mutation in 23S rRNA by agar dilution method in presence of 16 ug/ml polymyxin B nonapeptide. Type of assay: functional. An outline of the steps:
as §1

Assay [4] has as its system Escherichia coli. Kind of assay: Antimicrobial activity against Escherichia coli KM74 harboring U2500A mutation in 23S rRNA by agar dilution method in presence of 16 ug/ml polymyxin B nonapeptide. The class given is functional. Put shortly: as §1
The subject of assay [5] is Escherichia coli. Briefly: Antimicrobial activity against Escherichia coli KM75-84 harboring Gly153Arg mutation in rplC gene by agar dilution method in presence of 16 ug/ml polymyxin B nonapeptide. The class given is functional. An outline of the steps: as §1
Assay [6] deals with Escherichia coli. Briefly: Antimicrobial activity against Escherichia coli KM85-86 harboring Lys157Gln mutation in rplC gene by agar dilution method in presence of 16 ug/ml polymyxin B nonapeptide. The class given is functional. Put shortly:
as §1

Assay [7] relates to Escherichia coli. Kind of assay: Antimicrobial activity against Escherichia coli KM87-88 harboring Arg141Ser mutation in rplC gene by agar dilution method in presence of 16 ug/ml polymyxin B nonapeptide. Type of assay: functional. Put shortly:
as §1

In assay [8] the test system is Escherichia coli. Kind of assay: Antimicrobial activity against Escherichia coli KM89-94 harboring G2576U mutation in 23S rRNA by agar dilution method in presence of 16 ug/ml polymyxin B nonapeptide. Type of assay: functional. Put shortly:
as §1

The test system of assay [9] is Staphylococcus aureus. Kind of assay: Antimicrobial activity against Staphylococcus aureus KM187+198 harboring G2576U mutation in 23S rRNA by agar dilution method. Type of assay: functional. Put shortly:
(§2)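 S. aureus MICs were determined by agar dilution per BSAC guidelines in Mueller-Hinton medium, without supplement.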

Assay [10] relates to Staphylococcus aureus. Kind of assay: Antimicrobial activity against Staphylococcus aureus NRS119 clinical isolate harboring G2576U mutation in 23S rRNA by agar dilution method. The class given is functional. Put shortly: as §2
For assay [11], the system named is Staphylococcus aureus. Kind of assay: Antimicrobial activity against Staphylococcus aureus NRS120 clinical isolate harboring G2576U mutation in 23S rRNA by agar dilution method. Type of assay: functional. Put shortly: as §2
In assay [12] the test system is Staphylococcus aureus. Briefly: Antimicrobial activity against Staphylococcus aureus NRS121 clinical isolate harboring G2576U mutation in 23S rRNA by agar dilution method. The class given is functional. An outline of the steps:
as §2

For assay [13], the system named is Escherichia coli. Briefly: Antimicrobial activity against Escherichia coli KM69-73 harboring G2447U mutation in 23S rRNA by agar dilution method in presence of 16 ug/ml polymyxin B nonapeptide.
In assay [14] the test system is Escherichia coli. Kind of assay: Antimicrobial activity against tiamulin resistant Escherichia coli SQ110 by agar dilution method. Type of assay: functional.
Assay [15] has as its system Staphylococcus aureus. Kind of assay: Antimicrobial activity against wild type Staphylococcus aureus RN4220 measured after 2 days of subculturing by agar dilution method. Type of assay: functional. The conditions noted are these: RN4220, 48 h. Put shortly:
(§3)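 Resistant mutants were selected by serial subculture in Mueller-Hinton medium containing antibiotic, and time to emergence of resistance was recorded. MICs were determined by agar dilution per BSAC guidelines.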

The subject of assay [16] is Staphylococcus aureus. Briefly: Antimicrobial activity against mutS-expressing Staphylococcus aureus RN4220 measured after 1 day of subculturing by agar dilution method. The class given is functional. The conditions noted are these: RN4220, 24 h. An outline of the steps: as §3
The subject of assay [17] is Staphylococcus aureus. Kind of assay: Antimicrobial activity against tiamulin resistant Staphylococcus aureus 8325-4 after 1 day of subculturing by agar dilution method. The class given is functional. The conditions noted are these: 8325-4, 24 h. An outline of the steps: as §3
Assay [18] has as its system Staphylococcus aureus. Kind of assay: Antimicrobial activity against Staphylococcus aureus KM164-165 harboring Gly155Arg mutation in rplC gene by agar dilution method. The class given is functional. An outline of the steps: as §2
The subject of assay [19] is Staphylococcus aureus. Briefly: Antimicrobial activity against Staphylococcus aureus KM166-167 harboring Ser158Leu mutation in rplC gene by agar dilution method. The class given is functional. An outline of the steps: as §2
Assay [20] concerns Staphylococcus aureus. Briefly: Antimicrobial activity against Staphylococcus aureus RN4220 by agar dilution method. The class given is functional. An outline of the steps:
as §2

The subject of assay [21] is Staphylococcus aureus. Kind of assay: Antimicrobial activity against Staphylococcus aureus KM168 harboring Arg149Ser mutation in rplC gene by agar dilution method. Type of assay: functional. An outline of the steps: as §2

Each structure is given as a SMILES string. Converted amounts (≈) assume the structure as drawn.

What is called MIC is the least concentration at which growth counts as inhibited. Regarding `CC(=O)NC[C@H]1CN(c2ccc(N3CCOCC3)c(F)c2)C(=O)O1` [LINEZOLID], the MIC in assay [1] came out at 256 µg/mL (≈ 759 µM); in assay [2], 16 µg/mL; in assay [3] it was 64 µg/mL; in [4] it was 64 µg/mL; in assay [5], 16 µg/mL; in assay [6], 16 µg/mL. Moreover, the MIC came out at 16 µg/mL in assay [7]; 64 µg/mL in assay [8]; 64 µg/mL (≈ 190 µM) in assay [9]; 64 µg/mL (≈ 190 µM) in assay [10]; 64 µg/mL (≈ 190 µM) in assay [11]; 64 µg/mL (≈ 190 µM) in [12]. Further, the MIC in assay [13] is 64 µg/mL.

Consider `C=C[C@]1(C)C[C@@H](OC(=O)CSCCN(CC)CC)[C@]2(C)[C@H](C)CC[C@]3(CCC(=O)[C@H]32)[C@@H](C)[C@@H]1O` [TIAMULIN], for which the MIC in assay [14] was 128 µg/mL (≈ 259 µM); in assay [15] it was 1 µg/mL (≈ 2.03 µM); in assay [16], 2 µg/mL (≈ 4.05 µM); in assay [17] it was 1 µg/mL (≈ 2.03 µM); in [2], 8 µg/mL; in assay [3], 64 µg/mL. Besides, the MIC in [4] came to 64 µg/mL; in [5], 32 µg/mL; in assay [6], 32 µg/mL; in [7], 64 µg/mL; in assay [8], 64 µg/mL; in assay [18] it was 8 µg/mL (≈ 16.2 µM). The minimal inhibitory concentration (MIC) is 16 µg/mL (≈ 32.4 µM) in assay [19]; 1 µg/mL (≈ 2.03 µM) in [20]; 8 µg/mL (≈ 16.2 µM) in assay [21]; 16 µg/mL (≈ 32.4 µM) in assay [9]; 32 µg/mL (≈ 64.8 µM) in assay [10]; 32 µg/mL (≈ 64.8 µM) in assay [11]. Besides, the MIC was 32 µg/mL (≈ 64.8 µM) in [12] and 64 µg/mL in assay [13].
